Results reported in ChEMBL document CHEMBL5365494, “Bis-6-amidino-benzothiazole Derivative that Cures Experimental Stage 1 African Trypanosomiasis with a Single Dose” (J Med Chem, 2023).

Legend:
Trypanosoma brucei = assay: Antitrypanosomal activity against blood stream form of Trypanosoma brucei 221a variant assessed as parasite growth inhibition measured after 48 hrs by resazurin dye based fluorescence analysis; format: functional, organism-based; details: for EC50: 48 h; for EC90: time 48 hrs
How it was run: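 Bloodstream-form T. b. brucei 221a (MiTat1.2a) in modified Iscove's medium at 37 °C, started at 2.5×10^4 mL^-1 with a concentration range. After 48 h, resazurin was added for a further 16 h. Fluorescence read at ex 545/em 590 nm. EC50 and EC90 taken from three independent replicates.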

[1] = Cytotoxicity against rat L6 cells assessed as cell growth inhibition incubated for 6 days by resazurin dye based assay; format: toxicity
How it was run: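 Rat L6 myoblasts seeded at 1×10⁴ mL⁻¹ in RPMI-1640 with a range of compound concentrations, 6 days at 37 °C; resazurin added, 6 h further, fluorescence ex 545/em 590 nm.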

[2] = Selectivity index, ratio of EC50 for cytotoxicity against rat L6 cells to EC50 for antitrypanosomal activity against bloodstream form of Trypanosoma brucei brucei 221a variant; format: toxicity, cell-based; details: read-out: Ratio EC50
How it was run: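 L6 rat myoblasts seeded at 1×10^4 mL^-1 in RPMI-1640 with a compound concentration range for 6 days at 37 °C. Resazurin added for 6 h, then fluorescence read.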

[3] = Metabolic stability in mouse liver microsomes assessed as half life at 1 uM measured upto 60 mins in presence of NADPH by LC-MS/MS analysis; format: ADME, Microsome; details: 1 h
[4] = Apparent permeability across apical to basolateral side in MDCK-MDR1 cells at 10 uM measured for 60 mins by LC-MS/MS analysis; format: ADME, cell-based, Canis lupus familiaris; details: dog
How it was run: (§1)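 MDCKII-hMDR1 monolayers on inserts, compound 10 μM (1% DMSO) in duplicate, 60 min at 37 °C, bidirectional, with and without elacridar 2 μM. Amprenavir as P-gp control, Lucifer yellow for monolayer integrity; compound quantified by LC–MS/MS.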

[5] = Apparent permeability across basolateral to apical side in MDCK-MDR1 cells at 10 uM measured for 60 mins by LC-MS/MS analysis; format: ADME, cell-based, Canis lupus familiaris; details: dog, MDCK-MDR1; how it was run: as §1
[6] = Efflux ratio of apparent permeability across basolateral to apical side over apical to basolateral side in MDCK-MDR1 cells at 10 uM measured for 60 mins by LC-MS/MS analysis; format: ADME, cell-based, Canis lupus familiaris; details: dog, mdck-mdr1, 1 h
How it was run: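 MDCKII cells overexpressing human MDR1 (P-glycoprotein) grown as monolayers on inserts; bidirectional transport (apical-to-basolateral and basolateral-to-apical) of 10 μM compound (1% DMSO) at 37 °C for 60 min, in duplicate, with and without P-gp inhibitor elacridar (2 μM). Monolayer integrity checked with Lucifer yellow; amprenavir as P-gp control. Compound quantified by LC–MS/MS; efflux ratio = BA Papp/AB Papp.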

| SMILES | EC50 (Trypanosoma brucei) | EC90 (Trypanosoma brucei) | EC50 at 6 days [1] | selectivity ratio [2] | t1/2 [3] | Papp A→B at 1 h, 10 µM [4] | Papp B→A at 1 h, 10 µM [5] | Ratio [6] |
| --- | --- | --- | --- | --- | --- | --- | --- | --- |
| c1cc2nc(CCCCCCCc3nc4ccc(C5=NCCN5)cc4s3)sc2cc1C1=NCCN1 | 1.49 µM | 2.52 µM | 6.85 µM | 4.6 | – | – | – | – |
| N=C(N)c1ccc2nc(CCCCCc3nc4ccc(C(=N)N)cc4s3)sc2c1 | 0.098 µM | 0.145 µM | 114 µM | 1200 | – | – | – | – |
| C[C@]12CC[C@H]3[C@@H](CCC4=CC(=O)CC[C@@]43C)[C@@H]1CC[C@@H]2O [TESTOSTERONE] | – | – | – | – | 6.7 min | – | – | – |
| N=C(N)c1ccc2nc(/C=C/c3nc4ccc(C(=N)N)cc4s3)sc2c1 | 0.012 µM | 0.022 µM | 2.48 µM | 210 | – | – | – | – |
| C(=C\c1nc2ccc(C3=NCCCN3)cc2s1)/c1nc2ccc(C3=NCCCN3)cc2s1 | 0.1 µM | 0.16 µM | 51.8 µM | 520 | – | – | – | – |
| O=C(O)Cc1ccccc1Nc1c(Cl)cccc1Cl [DICLOFENAC] | – | – | – | – | – | 47.3 ×10⁻⁶ cm/s | 31.2 ×10⁻⁶ cm/s | 0.7 |
| Cn1c(=O)c2c(ncn2C)n(C)c1=O [CAFFEINE] | – | – | – | – | > 60 min | – | – | – |
| c1cc2nc(CCCCCc3nc4ccc(C5=NCCN5)cc4s3)sc2cc1C1=NCCN1 | 1.56 µM | 2.11 µM | 93.5 µM | 60 | – | – | – | – |
| N=C(N)c1ccc2nc(CCCCc3nc4ccc(C(=N)N)cc4s3)sc2c1 | 0.063 µM | 0.131 µM | 134 µM | 2100 | – | – | – | – |
| N=C(N)c1ccc2nc(CCc3nc4ccc(C(=N)N)cc4s3)sc2c1 | 0.25 µM | 0.4 µM | > 170 µM | > 680 | – | – | – | – |
| N=C(N)c1ccc2nc(CCCCCCc3nc4ccc(C(=N)N)cc4s3)sc2c1 | 0.89 µM | 1.52 µM | 42.5 µM | 48 | – | – | – | – |
| c1cc2nc(C3CCC(c4nc5ccc(C6=NCCCN6)cc5s4)CC3)sc2cc1C1=NCCCN1 (stereo not drawn) | 0.021 µM | 0.031 µM | > 130 µM | > 6200 | – | – | – | – |
| N=C(N)c1ccc2nc(CCCCCCCc3nc4ccc(C(=N)N)cc4s3)sc2c1 | 0.74 µM | 1.39 µM | 13.9 µM | 18 | – | – | – | – |
| N=C(N)c1ccc2nc(CCCc3nc4ccc(C(=N)N)cc4s3)sc2c1 | 0.34 µM | 0.75 µM | > 160 µM | > 470 | – | – | – | – |
| c1cc2nc(CCc3nc4ccc(C5=NCCN5)cc4s3)sc2cc1C1=NCCN1 | 3.64 µM | 7.82 µM | 80.6 µM | 22 | – | – | – | – |
| c1cc2nc(CCCCc3nc4ccc(C5=NCCCN5)cc4s3)sc2cc1C1=NCCCN1 | 0.19 µM | 0.31 µM | > 130 µM | > 680 | – | – | – | – |
| c1cc2nc(CCCCc3nc4ccc(C5=NCCN5)cc4s3)sc2cc1C1=NCCN1 | 1.14 µM | 1.87 µM | 93 µM | 82 | – | – | – | – |
| c1cc2nc(C3CCC(c4nc5ccc(C6=NCCN6)cc5s4)CC3)sc2cc1C1=NCCN1 (stereo not drawn) | 0.24 µM | 0.49 µM | 4.15 µM | 17 | – | – | – | – |
| CSc1ccc(OCc2ncc([N+](=O)[O-])n2C)cc1 [FEXINIDAZOLE] | 2.4 µM | 4.51 µM | – | – | – | – | – | – |
| CC(C)CN(C[C@@H](O)[C@H](Cc1ccccc1)NC(=O)O[C@H]1CCOC1)S(=O)(=O)c1ccc(N)cc1 [AMPRENAVIR] | – | – | – | – | – | 0.5 ×10⁻⁶ cm/s | – | – |
| c1cc2nc(CCCCCCc3nc4ccc(C5=NCCCN5)cc4s3)sc2cc1C1=NCCCN1 | 0.028 µM | 0.056 µM | > 130 µM | > 4600 | – | – | – | – |
| c1cc2nc(CCc3nc4ccc(C5=NCCCN5)cc4s3)sc2cc1C1=NCCCN1 | 2.38 µM | 3.48 µM | > 140 µM | > 59 | – | – | – | – |
| c1cc2nc(CCCCCCc3nc4ccc(C5=NCCN5)cc4s3)sc2cc1C1=NCCN1 | 0.82 µM | 1.88 µM | 10.9 µM | 13 | – | – | – | – |
| C(=C\c1nc2ccc(C3=NCCN3)cc2s1)/c1nc2ccc(C3=NCCN3)cc2s1 | 0.19 µM | 0.68 µM | 4.1 µM | 22 | – | – | – | – |
| c1cc2nc(CCCc3nc4ccc(C5=NCCN5)cc4s3)sc2cc1C1=NCCN1 | 5.39 µM | 9.01 µM | > 150 µM | > 28 | – | – | – | – |
